Only some compounds are listed: those with a hit (about 1.8% of all), similar ones and a draw of the others.
APOBEC3G inh: APOBEC3G (human) deaminase inhibition. Q9HC16. recombinant A3G, ssDNA deamination FAM/TAMRA fluorescence. inhibition, % at 20 µM. actives 0.28% (n = 330,000). AID 493012;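 active = inhibition of at least 40% at 20 µM, with no more than 30% in the related APOBEC3A deaminase screen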;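 also: plate controls were DMSO wells with A3G for no effect and wells lacking A3G enzyme for full effect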
Target sequence (Q9HC16 whole entry, looked up): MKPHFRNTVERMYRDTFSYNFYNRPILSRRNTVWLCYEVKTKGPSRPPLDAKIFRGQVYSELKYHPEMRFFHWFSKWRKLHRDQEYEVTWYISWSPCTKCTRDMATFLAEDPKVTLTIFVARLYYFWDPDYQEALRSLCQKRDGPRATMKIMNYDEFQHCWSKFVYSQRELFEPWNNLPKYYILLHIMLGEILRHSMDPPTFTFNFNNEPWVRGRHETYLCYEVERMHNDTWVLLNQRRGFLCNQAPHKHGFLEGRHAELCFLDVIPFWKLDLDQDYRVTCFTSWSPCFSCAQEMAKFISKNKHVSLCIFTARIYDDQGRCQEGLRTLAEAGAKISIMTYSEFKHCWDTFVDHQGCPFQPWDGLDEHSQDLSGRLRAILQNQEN
PHOSPHO1 inh: blocks human PHOSPHO1 phosphatase activity. recombinant PHOSPHO1, absorbance phosphatase assay. inhibition, % at 13.3 µM. actives 1.1% (n = 290,000). AID 1565; in the data active = inhibition above about 60%
pCIP destab: p/CIP protein destabilization; actives 0.01% (n = 290,000); Q05BA5; decrease of EGFP signal, % at 10 µM; AID 1984; F442A p/CIP-EGFP cells, EGFP fluorescence, 16 h;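 active = EGFP signal decrease of at least 30% at 10 µM or well 3 SD below plate mean, unless failing retest; inactive = the rest, including hits failing retest or dose response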
A3A deaminase: human APOBEC3A DNA deaminase inhibition | actives 0.41% (n = 330,000) | recombinant A3A, FAM/TAMRA ssDNA deamination fluorescence | P31941 | inhibition, % at 20 µM;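 active = at least 40% inhibition at 20 µM here, with at most 30% in a related deaminase screen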;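 also: plate controls were A3A with DMSO for no effect and wells lacking A3A enzyme for full effect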
Target sequence (P31941 whole entry, looked up): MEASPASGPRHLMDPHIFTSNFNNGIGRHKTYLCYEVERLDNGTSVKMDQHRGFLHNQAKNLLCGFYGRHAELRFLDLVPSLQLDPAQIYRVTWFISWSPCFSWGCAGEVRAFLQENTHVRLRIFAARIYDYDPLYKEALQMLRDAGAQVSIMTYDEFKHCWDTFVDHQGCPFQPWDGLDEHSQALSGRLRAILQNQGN
Tb MetRS inh: blocks T. brucei methionyl-tRNA synthetase activity. inhibition, % at 11.9 µM. AID 624268. purified T. brucei MetRS, ATP depletion, Kinase-Glo luminescence. actives 0.4% (n = 360,000);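 active = inhibition above a per-plate cutoff of the control wells' mean inhibition plus 3 SD, cut at about 5.5% in these data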;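 also: 0% = DMSO wells median and 100% = median of wells with control inhibitor compound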
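Test system – parasite MetRS enzyme · Reagent – substrates ATP, L-methionine and bulk Escherichia coli tRNA · Doses – 11.9 µM compound single dose, 0.9% DMSO · Times – 15 min enzyme-compound preincubation, 2 h reaction, 10 min detection, 25 °C · Signal – Kinase-Glo luminescence, ATP depletion format · Controls – DMSO-only wells as low control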
Active calls of the source: *; / = not tested or not shown.

SMILES | APOBEC3G inh | PHOSPHO1 inh | pCIP destab | A3A deaminase | Tb MetRS inh
COc1ccccc1N1CCN(C(=O)CN(c2cc(C)cc(C)c2)S(C)(=O)=O)CC1 | 5 | 8 | -1 | 3 | 0
Cc1ccc(/C=c2/sc3nnc(-c4ccccc4Cl)n3c2=O)o1 | 5 | 92* | -6 | 11 | -1
CCN(CC(=O)Nc1cc(Cl)ccc1C)C(=O)c1ccc(=O)n(Cc2ccccc2)n1 | 0 | 62* | -14 | 4 | 0
Cc1ccc(S(=O)(=O)NCC2CCCO2)cc1 (stereo not given) | -11 | 35 | -12 | -7 | 0
CC(NC(=O)COC(=O)c1cc([N+](=O)[O-])ccc1N1CCOCC1)c1ccccc1 (stereo not given) | 0 | 61* | -10 | -1 | 0
Nc1nc(N)c2ncn(C3C=CC(CO)C3)c2n1 (stereo not given) | / | / | / | / | -1
C[n+]1cc[nH]c1SCC(=O)c1ccccc1 | -7 | 60* | -5 | -7 | 0
CCOC(=O)CN1N=C(c2ccc(Cl)cc2)CCC1=O | -1 | -3 | 6 | -2 | 0
CCOC(=O)C1CCN(C(=O)CCc2ccc(S(=O)(=O)NC(C)C)cc2)CC1 | -7 | -8 | 3 | -5 | -1
CC1(c2nnc(Cc3ccccc3)o2)CC(c2ccc(OC(F)(F)F)cc2)=NO1 (stereo not given) | 8 | / | / | 4 | 0
NC(=O)c1c(NC(NC(=O)c2ccco2)C(=O)c2ccc(Cl)cc2)sc2c1CCCC2 (stereo not given) | 4 | 100* | -10 | -4 | 0
CC(C)COc1ccc(CNC(=S)N/N=C/c2ccc([N+](=O)[O-])cc2)cc1 | -5 | 95* | -2 | 4 | 0
CCCC1CC(C)(C(=O)CSc2n[nH]c(-c3ccccc3)n2)OC1=O (stereo not given) | -14 | 60* | -11 | -3 | 1
Cc1ccc(-c2ccc(SCC(=O)NC3CCCCC3)nn2)cc1 | 0 | 62* | 2 | -1 | 0
COc1ccc(/C=C2\SC(=S)N(CC3CCCO3)C2=O)cc1 (stereo not given) | -3 | 4 | -8 | 2 | -1
C=CCn1c(-c2cccn(Cc3cccc(Cl)c3)c2=O)n[nH]c1=S | 26 | 98* | -2 | -5 | -1
O=C1C(=C2CCCCC2)SC(=S)N1Cc1ccco1 | -7 | 70* | -6 | 0 | 0
COc1ccccc1/C=C/C=N/n1c(-c2ccc(C)cc2)n[nH]c1=S | -1 | 86* | 1 | -1 | -1
Cn1cnnc1SCc1ccccc1 | 0 | 13 | 4 | 2 | 0
CCn1ccnc1CN(C)Cc1nc(-c2ccc(C(=O)OC)cc2)no1 | 5 | 60* | -8 | 11 | -1
CC(=O)NC(=S)NNC(=O)COc1ccc(Br)cc1 | / | 61* | 6 | / | 0
CCN(CC)c1ccc(/C=N/Nc2ccccc2)c(O)c1 | -5 | 91* | -9 | 0 | 1
CS(=O)(=O)N(CC(=O)N/N=C/c1cccc2c1OCCO2)c1ccccc1Br | 0 | 60* | -5 | -1 | 0
COc1ccc(S(=O)(=O)Cc2ccc(C(=O)N3CCc4ccccc4C3)o2)cc1 | -4 | 1 | -12 | 3 | -1
COc1cc(/C=C2\SC(=O)N(CC(=O)Nc3cccc(C)c3)C2=O)cc([N+](=O)[O-])c1O | / | 62* | -4 | / | 0
SMILES | APOBEC3G inh | PHOSPHO1 inh | pCIP destab | A3A deaminase | Tb MetRS inh
Cc1ccc(CN2CCN(C(=O)c3ccncc3)CC2)cc1 | -11 | 68* | -5 | -3 | 0
CCOC(=O)N1CCC(N2C(=O)c3ccc(C(=O)NCCOC)cc3C2=O)CC1 | -5 | 20 | 2 | -3 | 0
NC(=O)CSc1nnc(COc2ccccc2)n1Cc1ccco1 | -2 | 53 | -11 | 1 | 0
COc1ccc(-n2c(COc3ccc(C)cc3)nnc2SCC(N)=O)cc1 | -7 | 95* | -4 | -2 | 1
CCC1CCC(C(=O)NC(C(=O)NCCc2ccc(S(N)(=O)=O)cc2)C(C)C)CC1 (stereo not given) | -2 | 39 | -21 | -1 | 1
O=C(COc1ccccc1)Nn1cnc2ccccc21 | -5 | 97* | 6 | 4 | -1
CCCCn1c(SCC(=O)c2cc(OC)ccc2OC)nc2cc(S(N)(=O)=O)ccc21 | 0 | 65* | 4 | 4 | 0
COCC(COS(N)(=O)=O)C(C)C (stereo not given) | -4 | -13 | -6 | 1 | 0
CC1CC(C)CN(C(=O)c2ccc3c(c2NCCO)C(=O)c2ccccc2C3=O)C1 (stereo not given) | 1 | 0 | 34 | -1 | 0
CC[n+]1c(/C=C/Nc2ccccc2)oc2ccc(OC)cc21 | 2 | 28 | -107 | 5 | -1
Cn1cc2cc([N+](=O)[O-])ccc2n1 | -6 | -19 | -5 | -2 | 0
CC(C)n1c(=S)[nH]c2c1c(=O)[nH]c(=O)n2C | 0 | 62* | 1 | -7 | -1
COC(=O)c1ccc(CSc2nnc(NCc3ccccc3)s2)o1 | 0 | 45 | -3 | 1 | 0
O=C(CNCc1ccccc1)NCCCN1CCCC1=O | -10 | 46 | -4 | -5 | 0
N/C(Cn1cncn1)=N\NC(=O)C(=O)Nc1ccc(Cl)cc1Cl | -4 | 60* | 5 | -1 | 0
COC(=O)C1=C(C)N=C2SCCC(=O)N2C1c1cc(Br)ccc1OC (stereo not given) | -7 | 14 | 11 | -4 | 0
CCc1c(C)sc(NC(=O)Cc2ccccc2OC)c1C(=O)N1CCOCC1 | -9 | 28 | 2 | -4 | 0
Cn1c(CC(=O)Nc2ccc(Cl)c(Cl)c2)n[nH]c1=S | 8 | 48 | 11 | -6 | 2
COc1ccc(CC(=O)OCC(=O)N2CCc3ccccc32)cc1OC | -8 | / | / | -3 | 0
O=C(O)c1ccc(-n2c(-c3cc(C4CC4)[nH]n3)n[nH]c2=S)cc1 | -9 | 63* | 3 | -3 | -1
CN(C)/N=C/c1c(O)ccc2ccccc12 | -1 | 12 | -10 | -2 | 0
C=CCn1c(-c2cccn(Cc3ccccc3)c2=O)n[nH]c1=S | 28 | -67 | -7 | -2 | 0
CCCCn1c(SCN2C(=O)c3ccccc3C2=O)nc2cc(S(N)(=O)=O)ccc21 | / | 90* | 2 | / | 1
CN(C)CCCOc1ccc(Cl)cc1Br | -8 | 27 | -7 | -2 | 5.9*
Cc1cccc(C(=O)Nc2ccc(C(=O)Nc3ccc(O)cc3)cc2)c1 | -5 | 62* | 9 | 1 | 0
COc1ccccc1CCN=C(N)NS(=O)(=O)c1ccccc1F | 0 | 66* | -5 | 2 | 2
CC(=O)Nc1ccc2nc(SCC(=O)NCCOc3ccccc3)sc2c1 | 3 | -8 | -5 | -2 | 0

Bioassay records deposited in PubChem by several laboratories.
